This note sets out measurements from ChEMBL document CHEMBL4422635, “Structure-Based Discovery of a Subtype-Selective Inhibitor Targeting a Transient Receptor Potential Vanilloid Channel” (J Med Chem, 2019).

Experiment [1] addresses T1, Transient receptor potential cation channel subfamily V member 2 (Mus musculus) (UniProt Q9WTR1).
T1 sequence (whole entry): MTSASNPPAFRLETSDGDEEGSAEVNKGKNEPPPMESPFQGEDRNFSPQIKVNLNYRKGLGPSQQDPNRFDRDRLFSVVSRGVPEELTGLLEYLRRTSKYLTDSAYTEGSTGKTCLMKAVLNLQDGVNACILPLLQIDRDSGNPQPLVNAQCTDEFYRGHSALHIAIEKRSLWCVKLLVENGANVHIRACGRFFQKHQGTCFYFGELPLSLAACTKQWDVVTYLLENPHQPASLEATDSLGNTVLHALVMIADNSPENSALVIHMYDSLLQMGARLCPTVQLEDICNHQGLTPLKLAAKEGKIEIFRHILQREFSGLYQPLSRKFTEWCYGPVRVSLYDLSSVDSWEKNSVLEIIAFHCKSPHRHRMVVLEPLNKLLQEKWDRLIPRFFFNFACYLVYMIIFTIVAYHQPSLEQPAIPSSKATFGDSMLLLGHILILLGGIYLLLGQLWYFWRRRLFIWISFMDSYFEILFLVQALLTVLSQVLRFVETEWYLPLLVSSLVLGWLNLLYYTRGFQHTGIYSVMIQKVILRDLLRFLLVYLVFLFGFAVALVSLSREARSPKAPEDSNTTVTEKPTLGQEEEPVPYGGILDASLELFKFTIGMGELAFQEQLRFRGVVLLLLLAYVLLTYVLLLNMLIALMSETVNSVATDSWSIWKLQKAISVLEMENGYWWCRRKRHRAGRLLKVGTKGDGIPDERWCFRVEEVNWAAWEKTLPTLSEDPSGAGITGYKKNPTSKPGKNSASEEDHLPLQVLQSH
Briefly: Antagonist activity at mouse TRPV2 expressed in HEK293T cells assessed as inhibition of 2-APB evoked currents at -60 mV holding potential by whole-cell patch clamp assay. The class given is cell-based. In a few lines: (§1)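 Whole-cell voltage clamp of transiently transfected HEK293T cells co-expressing GFP, recorded 36-96 h post-transfection. Hold -60 mV; pipettes 3-7 MΩ. Bath 165 mM NaCl, 10 mM HEPES pH 7.3; pipette 140 mM KCl, 10 mM HEPES pH 7.3. Room temperature (~25 °C). IC50 from Hill fits of I/I0, the current ratio after vs before inhibitor; mean ± SEM.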
(In general: The patch-clamp technique gives a direct electrical read-out from membranes.)

Experiment [2] addresses T1, Transient receptor potential cation channel subfamily V member 2 (Mus musculus). In words: Inhibition of mouse TRPV2 expressed in HEK293T cells assessed as inhibition of 2-APB evoked currents at 10 uM at -60 mV holding potential by whole-cell patch clamp assay. The class given is cell-based. The procedure, abridged:
as §1

Experiment [3] concerns the target T2, Transient receptor potential cation channel subfamily V member 2 (Homo sapiens, UniProt Q9Y5S1).
T2 sequence (Q9Y5S1 whole entry): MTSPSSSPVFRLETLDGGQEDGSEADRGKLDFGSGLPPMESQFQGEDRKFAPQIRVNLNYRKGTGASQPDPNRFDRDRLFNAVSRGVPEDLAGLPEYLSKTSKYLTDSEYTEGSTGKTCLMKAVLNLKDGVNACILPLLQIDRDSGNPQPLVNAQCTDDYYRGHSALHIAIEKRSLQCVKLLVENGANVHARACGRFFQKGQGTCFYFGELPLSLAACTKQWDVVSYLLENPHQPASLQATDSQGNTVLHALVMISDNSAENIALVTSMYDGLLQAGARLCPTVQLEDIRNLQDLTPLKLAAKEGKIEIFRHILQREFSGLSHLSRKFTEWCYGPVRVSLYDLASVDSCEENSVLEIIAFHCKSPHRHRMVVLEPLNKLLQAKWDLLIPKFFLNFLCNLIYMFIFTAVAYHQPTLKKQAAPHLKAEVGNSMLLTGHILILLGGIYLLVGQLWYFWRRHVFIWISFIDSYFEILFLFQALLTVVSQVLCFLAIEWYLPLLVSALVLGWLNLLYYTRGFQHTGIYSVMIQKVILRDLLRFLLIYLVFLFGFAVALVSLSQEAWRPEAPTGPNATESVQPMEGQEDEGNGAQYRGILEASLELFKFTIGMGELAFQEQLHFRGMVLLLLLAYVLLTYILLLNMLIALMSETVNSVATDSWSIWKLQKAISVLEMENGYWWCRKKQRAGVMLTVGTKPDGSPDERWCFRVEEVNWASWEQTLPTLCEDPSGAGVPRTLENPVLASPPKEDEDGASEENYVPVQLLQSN
In words: Antagonist activity at TRPV2 (unknown origin). In a few lines: as §1

The test system of experiment [4] is Mus musculus. Briefly: Antagonist activity at mouse TRPV2/LPAR1 expressed in LPA-stimulated HEK293T cells assessed as inhibition of 2-APB evoked currents at 10 uM dosed 3 mins after LPA stimulation by whole-cell patch clamp assay. In a few lines: as §1
Experiment [5] deals with Mus musculus. Briefly: Antagonist activity at mouse TRPV2/LPAR1 expressed in LPA-stimulated HEK293T cells assessed as inhibition of 2-APB evoked currents at 1 uM dosed 3 mins after LPA stimulation by whole-cell patch clamp assay. In a few lines: as §1

The source made the active and inactive calls. The calls are words filed in the database; no cut-off is given here.

Consider `CN1CCN(c2cc(C(F)(F)F)nc(SCCC(=O)NCc3ccco3)n2)CC1`, for which, in experiment [1], the inhibition entry is “Dose-dependent effect”.
Regarding `COc1ccc(-c2cc(C(F)(F)F)nc(SCCC(=O)NCc3ccco3)n2)cc1`, the inhibition result in experiment [1] is “Dose-dependent effect”. Also, the inhibition entry in experiment [2] was “Active”.
`COc1ccc(/C=C/C(=O)Nc2ccccc2C(=O)O)cc1OC` [TRANILAST] gave an IC50 in experiment [3] of more than 10 µM.
Turning to `Cc1noc(-c2ccc(-c3ccc(CC(=O)O)cc3)cc2)c1NC(=O)O[C@H](C)c1ccccc1Cl`, the inhibition entry in the experiment on Mus musculus [4] and in the experiment on Mus musculus [5] was “Active” each time.

As a reminder, the IC50 is the concentration that inhibits the measured activity by half. Read a high IC50 as weaker potency in that assay.
